assay: Toxicity liver stage against HepG2, at 10uM; type: cell-based; set-up: test concentration 10 uM, cell line HepG2-A16-CD81EGFP; settings: human, HepG2-A16-CD81EGFP cells; read-out: INHIBITION
Outline: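 Uninfected HepG2-A16-CD81EGFP cells, 3 × 10^3 per well, 1536-well, plated on prespotted compound at 10 μM final, parasite-free screening media added to match infected plates; puromycin 10 μM positive, DMSO 0.5% negative; run in parallel with 48 h PbLuc assay at 37 °C, 5% CO2; viability by CellTiter-Glo luminescence, normalized to controls.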

First: O=C(NC1CC1)C1(Cc2ccccc2-c2ccncc2)CCOCC1
Second: COc1ccncc1NC(=O)C1(c2ccccc2)CC1
The cytotoxicity at 10 µM of the first is lower: -3.83% for the first, 2.72% for the second.

Compared with `CN(CCCc1nccn1C)C(=O)C1CCN(C(=O)C2CCC2)CC1`, `Cc1ncc(C(=O)N2CC(C(=O)N3CCCCCC3)C2)c(C)n1` is higher in cytotoxicity at 10 µM: -7.12% for the first, 6.39% for the second.

Compared with `O=C(NCC1CCC2(CC1)OCCO2)c1cccc(-n2cccn2)c1`, `O=C(c1ccc2c(c1)OCO2)N1CCC(Nc2cccnn2)CC1` is lower in cytotoxicity at 10 µM: 0.477% for the first, -15.6% for the second.

Going from `Cc1noc(C2CCCN(C(=O)c3scnc3Cl)C2)n1` (stereo not given) to `CCCC(=O)N1CCCC1(C)c1nc(C)no1` (stereo not given), the cytotoxicity at 10 µM falls from 17.2% to 0.79%.

First: CC(C)OCCC1CCCCN1S(C)(=O)=O (stereo not given)
Second: O=C1NCCCCC1NS(=O)(=O)N1CCCCCC1 (stereo not given)
The cytotoxicity at 10 µM of the first is lower: 2.43% for the first, 4.15% for the second.

First: O=C(OCCF)c1cccc(C(=O)N2CCCC2)n1
Second: O=C(c1cc(=O)[nH]c(=O)[nH]1)N1CCCCC1c1nc2cc(F)ccc2[nH]1 (stereo not given)
The cytotoxicity at 10 µM of the first is higher: 0.684% for the first, -9.64% for the second.

First: Cc1ccc2c(c1)CN(CC(=O)NCCc1ccc(F)cc1)CC(C)O2 (stereo not given)
Second: O=C(Cc1ccc(F)cc1)NCCNS(=O)(=O)C1CCCC1
The cytotoxicity at 10 µM of the first is lower: 1.54% for the first, 9.31% for the second.

First: COc1ccc(CC(=O)N2C[C@H]3CN(Cc4ccccn4)C[C@H]3C2)cc1
Second: COc1ccc2cc(C3CN(C(=O)COC(C)C)CCO3)ccc2c1 (stereo not given)
The cytotoxicity at 10 µM of the first is lower: 3.5% for the first, 7.29% for the second.

First: CN1CC(c2cc(O)nc(NCc3ccc(Cl)cc3)n2)CC1=O (stereo not given)
Second: C[C@@H](CO)Nc1nccc(-c2cnc3sc(Cl)cn3c2=O)n1
The cytotoxicity at 10 µM of the first is lower: -9.54% for the first, 2.52% for the second.

Going from `COc1ccc(CN(C)CC2CCCN2c2cccnn2)cc1F` (stereo not given) to `COCCNc1ccc(CC2CCCN(c3ncccn3)C2)nn1` (stereo not given), the cytotoxicity at 10 µM falls from 4.48% to 3.81%.

First: O=c1c(CN2CCOCC2)coc2ccc(Cl)cc12
Second: CSc1ccc(CN2CCCC3(CNC(=O)c4ccccc4O3)C2)cc1 (stereo not given)
The cytotoxicity at 10 µM of the first is lower: -3.73% for the first, 3.52% for the second.

Compared with `O=C(Nc1ccccn1)C1=NN(c2ccccc2)C(=O)CN1`, `Cc1ncn(CCNC(=O)Nc2ccccc2)c(=O)c1C` is lower in cytotoxicity at 10 µM: -1.53% for the first, -4.39% for the second.

First: CSCCN(C)C(=O)C1(c2ccc(F)cc2F)CCOCC1
Second: CN(C)[C@H]1COC[C@@H]2CN(Cc3ccc4c(c3)OCO4)C[C@@H]21
The cytotoxicity at 10 µM of the first is lower: 0.53% for the first, 4.2% for the second.

Compared with `O=C1COc2cc(S(=O)(=O)NCCC3=CCCCC3)c(Cl)cc2N1`, `O=S(=O)(NCC1(O)CCCC1)c1ccccc1Br` is lower in cytotoxicity at 10 µM: 18.6% for the first, -3.87% for the second.

Going from `CCSc1ccc(C(=O)NCCc2nnc(-c3ccco3)[nH]2)cn1` to `Cc1ccc(-c2nnc(C(C)N3CCc4cncnc4C3)o2)cc1` (stereo not given), the cytotoxicity at 10 µM falls from 10.7% to 0.776%.

Compared with `CNC(=O)[C@H]1C[C@@H]2CN(S(=O)(=O)c3cccc(F)c3)C[C@@H]2N1C`, `CC(C)Oc1ccccc1NC(=O)N1CCC(n2cncn2)CC1` is higher in cytotoxicity at 10 µM: -4.94% for the first, -3.67% for the second.

Going from `CCN(CC(=O)N(C)C)C(=O)c1cc(-c2cccc(Cl)c2)no1` to `COCCNC(=O)CN(C)CCn1nc2ccccn2c1=O`, the cytotoxicity at 10 µM falls from 6.17% to -156%.

First: CCCNC(=O)CN1CCC(C(=O)Nc2cnn(CC)c2)CC1
Second: CN(CCCc1cnn(C)c1)Cc1cc2n(n1)CCCN(C)C2
The cytotoxicity at 10 µM of the first is lower: -2.04% for the first, -0.857% for the second.

First: Cn1cccc1C(=O)N1CCc2ncnc(C3CC3)c2CC1
Second: O=C(CSC1CCc2ccccc2NC1=O)NC1CC1 (stereo not given)
The cytotoxicity at 10 µM of the first is lower: 5.17% for the first, 6.58% for the second.

Going from `CCOCC1CN(C(=O)c2ccco2)Cc2cnn(CC)c21` (stereo not given) to `Cc1nccc([C@@H]2C[C@@H]3CCN(Cc4ccco4)C[C@H]3O2)n1`, the cytotoxicity at 10 µM rises from -69% to -2.61%.

First: COC(=O)CC(c1cccs1)c1oc(C)cc(=O)c1O (stereo not given)
Second: NC(=O)C(NC(=O)c1cc(Br)c[nH]1)c1ccccc1 (stereo not given)
The cytotoxicity at 10 µM of the first is higher: 2.99% for the first, 0.172% for the second.

First: CCc1n[nH]c(C2CN(CCS(C)(=O)=O)CCO2)n1 (stereo not given)
Second: CN(C)CCOc1cccc(CN2CCCC3(C2)CN(C)C(=O)O3)c1 (stereo not given)
The cytotoxicity at 10 µM of the first is lower: -18% for the first, -5.82% for the second.

`Cc1cc(C)nc(C2CCCN2C(=O)c2coc(C)n2)n1` (stereo not given) showed a cytotoxicity at 10 µM of 6.93%.
